13 molecules from ChEMBL document CHEMBL3351838, “Ligand-based pharmacophore modeling and virtual screening for the discovery of novel 17β-hydroxysteroid dehydrogenase 2 inhibitors” (J Med Chem, 2014) can be followed below.

Structures are written as SMILES.

Assay [1] concerns the target T1, 17-beta-hydroxysteroid dehydrogenase type 2 (Homo sapiens, UniProt P37059).
T1 sequence (P37059 whole entry): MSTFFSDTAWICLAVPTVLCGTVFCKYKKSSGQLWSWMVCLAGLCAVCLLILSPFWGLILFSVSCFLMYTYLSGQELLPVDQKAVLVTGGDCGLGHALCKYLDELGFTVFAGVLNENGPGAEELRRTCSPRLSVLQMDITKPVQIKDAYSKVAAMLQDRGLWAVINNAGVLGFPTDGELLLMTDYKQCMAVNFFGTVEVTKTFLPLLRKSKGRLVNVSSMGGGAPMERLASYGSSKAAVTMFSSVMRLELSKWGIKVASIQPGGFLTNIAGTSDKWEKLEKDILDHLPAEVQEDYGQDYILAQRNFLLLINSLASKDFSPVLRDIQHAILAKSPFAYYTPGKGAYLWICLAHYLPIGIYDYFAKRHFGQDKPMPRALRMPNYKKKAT
Description: Inhibition of 17beta-HSD2 (unknown origin) expressed in HEK293 cells lysate. It counts as cell-free. The method, boiled down:
(§1)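 Human 17β-HSD2 from lysates of calcium-phosphate-transfected HEK-293 cells (harvested 48 h). Incubated 10 min at 37 °C in TS2 buffer (pH 7.4) with inhibitor or 0.2% DMSO/chloroform. Substrate 190 nM unlabeled plus 10 nM radiolabeled estradiol with 500 μM NAD+. Stopped with excess estradiol/estrone. Radiolabeled steroids separated by TLC and counted; at least three independent measurements. Rest activity at 20 μM as % of control.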

For assay [2], the target named is T2, 17-beta-hydroxysteroid dehydrogenase type 1 (Homo sapiens) (UniProt P14061).
T2 sequence (whole entry): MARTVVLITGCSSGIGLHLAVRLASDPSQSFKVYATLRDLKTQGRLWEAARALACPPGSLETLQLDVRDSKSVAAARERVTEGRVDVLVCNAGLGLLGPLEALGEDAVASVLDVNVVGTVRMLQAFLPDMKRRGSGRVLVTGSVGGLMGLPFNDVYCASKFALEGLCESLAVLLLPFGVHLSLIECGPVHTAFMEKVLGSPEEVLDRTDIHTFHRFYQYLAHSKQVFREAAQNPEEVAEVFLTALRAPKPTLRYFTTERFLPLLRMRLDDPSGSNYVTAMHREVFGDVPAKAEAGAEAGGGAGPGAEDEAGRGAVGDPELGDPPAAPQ
Nature of the assay: Inhibition of 17beta-HSD1 (unknown origin) expressed in HEK293 cells lysate assessed as residual enzyme activity at 20 uM. It counts as cell-free. A digest of the protocol:
(§2)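 Lysate of HEK-293 cells transfected by calcium phosphate with human 17β-HSD1, harvested after 48 h. Incubated 10 min at 37 °C in TS2 buffer (pH 7.4) with inhibitor or 0.2% DMSO/chloroform. Substrate 190 nM unlabeled plus 10 nM radiolabeled estrone with 500 μM NADPH. Stopped with excess estradiol/estrone. TLC separation and scintillation counting; at least three independent measurements.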

The target of assay [3] is T3, 11-beta-hydroxysteroid dehydrogenase 1 (Homo sapiens, UniProt P28845). Description: Inhibition of 11beta-HSD1 (unknown origin) expressed in HEK293 cells lysate assessed as residual enzyme activity at 20 uM. It counts as cell-free. A digest of the protocol: (§3)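 Lysates of stably transfected cells expressing 11β-HSD1 or 11β-HSD2, 10 min at 37 °C in TS2 buffer (pH 7.4) with inhibitor or 0.2% DMSO solvent. Reactions stopped after 10 min with excess unlabeled cortisone/cortisol. Steroids separated by TLC and quantified by scintillation counting. At least three independent measurements. Lines 2 and 3 report rest activity at 20 μM as % of control.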
Target sequence in this assay (P28845 whole entry, looked up): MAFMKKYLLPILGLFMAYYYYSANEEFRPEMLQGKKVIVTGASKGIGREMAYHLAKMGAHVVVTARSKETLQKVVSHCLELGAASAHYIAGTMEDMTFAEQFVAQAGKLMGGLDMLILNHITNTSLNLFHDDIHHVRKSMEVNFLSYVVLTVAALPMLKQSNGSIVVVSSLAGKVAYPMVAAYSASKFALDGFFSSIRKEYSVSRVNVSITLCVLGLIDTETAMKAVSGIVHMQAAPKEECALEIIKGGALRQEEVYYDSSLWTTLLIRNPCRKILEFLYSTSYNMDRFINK

Assay [4] deals with T4, 11-beta-hydroxysteroid dehydrogenase type 2 (Homo sapiens) (UniProt P80365).
T4 sequence (whole entry): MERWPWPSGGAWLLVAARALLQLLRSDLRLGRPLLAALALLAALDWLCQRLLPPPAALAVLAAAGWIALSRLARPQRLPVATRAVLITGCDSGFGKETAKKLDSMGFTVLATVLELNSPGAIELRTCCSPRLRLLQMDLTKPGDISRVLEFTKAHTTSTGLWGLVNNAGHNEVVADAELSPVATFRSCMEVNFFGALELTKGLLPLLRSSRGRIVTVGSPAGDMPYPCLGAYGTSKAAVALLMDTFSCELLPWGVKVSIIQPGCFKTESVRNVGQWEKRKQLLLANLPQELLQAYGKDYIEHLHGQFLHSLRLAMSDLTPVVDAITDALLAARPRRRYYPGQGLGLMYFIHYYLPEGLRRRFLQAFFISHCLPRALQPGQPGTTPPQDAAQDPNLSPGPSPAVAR
Nature of the assay: Inhibition of 11beta-HSD2 (unknown origin) expressed in HEK293 cells lysate assessed as residual enzyme activity at 20 uM. It counts as cell-free. A digest of the protocol:
as §3

For assay [5], the target named is T5, 17-beta-hydroxysteroid dehydrogenase type 3 (Homo sapiens) (UniProt P37058).
T5 sequence (whole entry): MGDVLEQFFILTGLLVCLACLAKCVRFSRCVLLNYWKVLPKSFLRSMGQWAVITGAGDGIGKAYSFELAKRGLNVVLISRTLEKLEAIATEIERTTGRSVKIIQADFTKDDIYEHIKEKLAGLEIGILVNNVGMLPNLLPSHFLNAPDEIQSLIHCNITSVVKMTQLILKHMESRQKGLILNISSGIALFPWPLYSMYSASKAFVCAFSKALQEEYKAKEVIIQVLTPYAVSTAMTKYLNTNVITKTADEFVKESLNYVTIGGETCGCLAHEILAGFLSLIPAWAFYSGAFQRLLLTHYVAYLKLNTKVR
Nature of the assay: Inhibition of 17beta-HSD3 (unknown origin) expressed in intact HEK293 cells assessed as residual enzyme activity at 20 uM. The assay is classed as cell-based. A digest of the protocol:
(§4)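 HEK-293 cells transiently transfected with 17β-HSD3 by calcium phosphate were seeded at 15 000 cells/well and tested 24 h later in charcoal-treated DMEM. Inhibitor was preincubated 20 min at 37 °C. Substrate was 190 nM unlabeled plus 10 nM radiolabeled androstenedione for 30 min. Reactions stopped with excess androstenedione/testosterone. TLC separation and scintillation counting.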

For assay [6], the target named is T6, 17-beta-hydroxysteroid dehydrogenase type 2 (Homo sapiens) (UniProt P37059).
T6 sequence (whole entry): T1 sequence (P37059 whole entry)
Nature of the assay: Inhibition of 17beta-HSD2 (unknown origin) expressed in HEK293 cells lysate assessed as residual enzyme activity at 20 uM. The assay is classed as cell-free. A digest of the protocol:
as §1

The target of assay [7] is T1, 17-beta-hydroxysteroid dehydrogenase type 2. Description: Inhibition of 17beta-HSD2 (unknown origin) expressed in intact HEK293 cells. It counts as cell-based. The method, boiled down:
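Transfected HEK-293 cells were seeded at 15 000 cells/well 24 h after transfection and assayed 24 h later in charcoal-treated DMEM. Inhibitor was preincubated 20 min at 37 °C, followed by 190 nM unlabeled plus 10 nM radiolabeled estradiol for 20 min. Reactions stopped with excess estradiol/estrone. Steroids separated by TLC and measured by scintillation counting.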

For assay [8], the target named is T3, 11-beta-hydroxysteroid dehydrogenase 1. Description: Inhibition of 11beta-HSD1 (unknown origin) expressed in HEK293 cells lysate. It counts as cell-free. The method, boiled down: as §3
Target sequence in this assay (P28845 whole entry): as the sequence (P28845 whole entry, looked up) above
The target in assay [9] is T7, 17-beta-hydroxysteroid dehydrogenase type 3 (Homo sapiens, UniProt P37058).
T7 sequence (P37058 whole entry): T5 sequence (whole entry)
Description: Inhibition of 17beta-HSD3 (unknown origin) expressed in intact HEK293 cells. The assay is classed as cell-based. The method, boiled down:
as §4

Assay [10] addresses T8, 17-beta-hydroxysteroid dehydrogenase type 1 (Homo sapiens, UniProt P14061).
T8 sequence (P14061 whole entry): T2 sequence (whole entry)
Nature of the assay: Inhibition of 17beta-HSD1 (unknown origin) expressed in HEK293 cells lysate. It counts as cell-free. A digest of the protocol: as §2

Molecule `Clc1ccc(Cl)c(-c2ccc(CNc3nn[nH]n3)o2)c1` had an IC50 in assay [1] of 33 µM. The Activity in [2] is above 70%; in assay [3], above 70%; in [4] it was above 70%; in [5], above 70%; in assay [6], 29%.
In turn, `Cc1ccc(NS(=O)(=O)c2cccc(C(F)(F)F)c2)cc1O` yielded an IC50 in [1] of 7.1 µM. In addition, the Activity in assay [2] was above 70%; in [3], above 70%; in assay [4], above 70%; in assay [5], above 70%; in assay [6], 25%.
For `COc1cc(C)c(S(=O)(=O)Nc2cccc(O)c2)cc1C`, the IC50 in [1] worked out at 6.9 µM. Moreover, the Activity in assay [2] is above 70%; in assay [3] it was above 70%; in assay [4] it was above 70%; in [5], above 70%; in [6] it was 15%.
Take `CC(C)(C)c1ccc(S(=O)(=O)Oc2ccccc2O)cc1`: the IC50 in assay [1] was 0.24 µM; in [7], 0.52 µM; in [8], 2.1 µM; in assay [9], 8.5 µM. Also, the Activity in [2] was above 70%; in assay [4], above 70%; in assay [6], 6%.
Regarding `COc1ccc(S(=O)(=O)Nc2cccc(O)c2)c2c1CCCC2`, the half-maximal inhibitory concentration (IC50) came to 15 µM in [1] and 13 µM in assay [8]. The results for the Activity in assay [2], in assay [4] and in assay [5] were 53%, above 70% and above 70%, respectively.
`Cc1cc(C)c(S(=O)(=O)Nc2cccc(O)c2)cc1C` yielded an IC50 in assay [1] of 3.3 µM. The Activity in [2] is above 70%; in assay [3] it was above 70%; in assay [4], above 70%; in assay [5] it was 43%.
`Cc1cc(S(=O)(=O)Nc2cccc(O)c2)c(C)cc1Cl`: the IC50 stood at 1 µM in assay [1] and 18 µM in assay [10]. The Activity in assay [3] was above 70%; in assay [4] it was above 70%; in [5], 53%.
Regarding `COc1ccc(S(=O)(=O)Nc2ccc(O)c3c2CCCC3)cc1`, the half-maximal inhibitory concentration (IC50) in [1] worked out at 9.6 µM; in assay [8], 8.1 µM. For the same molecule, the Activity in [2], in [4] and in [5] was above 70% each time.
Take `Cc1cc(C)c(OCC(=O)N/N=C/c2ccc(O)cc2O)c(Br)c1`: the IC50 in [1] came to 4.1 µM; in assay [7] it was 23 µM; in assay [9], 1.6 µM. For the same molecule, the Activity in [2] was found to be 52%; in assay [3] it was 69%; in assay [4], 61%; in [6] it was 9%.
As to `O=S(=O)(Nc1ccc(O)c(Cl)c1)c1ccc(F)cc1`, the figures for the IC50 in assay [1], in [7] and in [9] were 3 µM, 10 µM and 3.9 µM, respectively. The Activity in assay [2] is above 70%; in assay [3], above 70%; in assay [4], above 70%; in assay [6] it was 9%.
Turning to `O=C(CSc1nccc(O)n1)Nc1cccc2nsnc12`, the results for the IC50 in assay [1] and in assay [7] were 1.5 µM and 1.1 µM, respectively. Further, the Activity in [2] is above 70%; in assay [3], above 70%; in assay [4] it was above 70%; in [5] it was above 70%; in [6], 8%.
In the case of `Cc1ccc(NS(=O)(=O)c2cccc(Br)c2)cc1O`, half-maximal inhibition in assay [1] (IC50) required 6.3 µM. Moreover, the Activity in [2] was 58%; in [3] it was above 70%; in assay [4] it was above 70%; in assay [5] it was above 70%.
For `O=S(=O)(Nc1cccc(O)c1)c1ccc(Br)cc1`, the IC50 in [1] was determined as 4.9 µM. Further, the Activity in [2], in assay [3], in [4] and in assay [5] was above 70% each time.

What is called IC50 is the concentration that gives 50% inhibition. Read a high IC50 as weaker potency.
